# In ChEMBL document CHEMBL5233277, “Oxidative Metabolism as a Modulator of Kratom's Biological Actions” (J Med Chem, 2021):
# Active and inactive are the calls of the source. The calls are words filed in the database; no cut-off is given here.
# Assays:
# Mus musculus [1] = assay: Potency index, ratio of morphine ED50 to test compound ED50 for antinociceptive activity in po dosed 129Sv6 mouse model assessed as peak effect measured at 15 mins by radiant heat tail flick assay; assay type: functional; settings: 0.25 h
# [2] = Toxicity in C57BL/6J mouse assessed as conditioned place preference at 1 mg/kg, sc; assay type: organism-based; settings: in vivo
# In short: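 C57BL/6J mice (n = 18–24) were habituated to a two-compartment apparatus for 3 h per day over 2 days, then given a 20 min pre-conditioning baseline test. Conditioning used 20 min sessions with drug at 1 mg/kg/d sc or saline. On test day mice explored freely for 20 min, and a difference score was calculated.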
# [3] = Toxicity in C57BL/6J mouse assessed as hyperlocomotion at 1 mg/kg, sc measured after 20 mins; assay type: organism-based; settings: in vivo
# Mus musculus [4] = assay: Antinociceptive activity in po dosed C57BL/6J mouse model assessed as peak effect measured at 20 mins by radiant heat tail flick assay; assay type: functional
# Mus musculus [5] = assay: Potency index, ratio of morphine ED50 to test compound ED50 for antinociceptive activity in po dosed C57BL/6J mouse model assessed as peak effect measured at 20 mins by radiant heat tail flick assay; assay type: functional
# [6] = target: Mu-type opioid receptor (Mus musculus) (UniProt P42866); assay: Potency index, ratio of mitragynine EC50 to test compound EC50 for agonist activity at mouse MOR expressed in CHO cell membranes assessed as stimulation of [35S]-GTPgammaS binding incubated for 60 mins by scintillation spectroscopy analysis; settings: Membrane
# Chain of Mu-type opioid receptor (Mus musculus) (P42866 whole entry): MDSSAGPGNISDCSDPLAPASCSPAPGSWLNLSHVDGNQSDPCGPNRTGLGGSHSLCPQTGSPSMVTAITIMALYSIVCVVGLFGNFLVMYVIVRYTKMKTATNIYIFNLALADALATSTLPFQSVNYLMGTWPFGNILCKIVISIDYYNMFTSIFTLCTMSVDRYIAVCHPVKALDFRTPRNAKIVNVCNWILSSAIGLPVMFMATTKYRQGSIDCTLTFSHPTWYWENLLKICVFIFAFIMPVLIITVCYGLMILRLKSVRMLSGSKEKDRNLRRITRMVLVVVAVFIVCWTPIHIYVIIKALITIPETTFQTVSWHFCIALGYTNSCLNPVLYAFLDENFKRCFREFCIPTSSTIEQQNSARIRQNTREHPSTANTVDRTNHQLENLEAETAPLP
# Mus musculus [7] = assay: Antinociceptive activity in sc dosed 129Sv6 mouse model assessed as peak effect measured at 15 mins by radiant heat tail flick assay; assay type: functional; settings: 129Sv6, 0.25 h
# [8] = target: Mu-type opioid receptor (Mus musculus) (UniProt P42866); assay: Potency index, ratio of mitragynine Ki to test compound Ki for displacement of [125]IBNtxA from mouse MOR stably expressed in CHO cell membranes incubated for 90 mins; settings: Membrane
# [9] = Drug concentration in C57BL/6J mouse brain at 1 mg/kg, sc measured after 20 mins by LC-MS/MS analysis; assay type: ADME, organism-based; settings: read-out: Ct
# [10] = Drug concentration in C57BL/6J mouse plasma at 1 mg/kg, sc measured after 20 mins by LC-MS/MS analysis; assay type: ADME, organism-based
# Mu-type opioid receptor [11] = target: T1, Mu-type opioid receptor (Mus musculus, UniProt P42866); assay: Displacement of [125]IBNtxA from mouse MOR stably expressed in CHO cell membranes incubated for 90 mins; set-up: species or system Membrane
# T1 sequence (P42866 whole entry): as above
# In short: (§1)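 MOR: 50 mM potassium phosphate with 5 mM MgSO4, 20 μg/mL protein. KOR and DOR: 50 mM potassium phosphate pH 7.0, 40 μg/mL protein. 25 °C, 90 min; glass-fiber filtration; levallorphan 8 μM defines nonspecific binding. Ki from IC50; at least three replicates.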
# [12] = target: T2, Kappa-type opioid receptor (Mus musculus, UniProt P33534); assay: Displacement of [125]IBNtxA from mouse KOR stably expressed in CHO cell membranes incubated for 90 mins; set-up: species or system Membrane; in short: as §1
# T2 sequence (P33534 whole entry): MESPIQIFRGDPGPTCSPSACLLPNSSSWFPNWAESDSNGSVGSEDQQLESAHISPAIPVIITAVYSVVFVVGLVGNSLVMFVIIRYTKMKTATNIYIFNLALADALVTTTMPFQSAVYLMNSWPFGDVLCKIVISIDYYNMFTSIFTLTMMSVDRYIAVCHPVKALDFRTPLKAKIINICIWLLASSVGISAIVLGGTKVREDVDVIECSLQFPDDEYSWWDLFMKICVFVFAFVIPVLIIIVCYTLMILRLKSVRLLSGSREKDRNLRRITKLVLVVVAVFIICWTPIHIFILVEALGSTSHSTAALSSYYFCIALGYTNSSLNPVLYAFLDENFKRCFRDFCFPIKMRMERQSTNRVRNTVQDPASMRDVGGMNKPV
# [13] = target: T3, Delta-type opioid receptor (Mus musculus, UniProt P32300); assay: Displacement of [125]IBNtxA from mouse DOR stably expressed in CHO cell membranes incubated for 90 mins; set-up: species or system Membrane; in short: as §1
# T3 sequence (P32300 whole entry): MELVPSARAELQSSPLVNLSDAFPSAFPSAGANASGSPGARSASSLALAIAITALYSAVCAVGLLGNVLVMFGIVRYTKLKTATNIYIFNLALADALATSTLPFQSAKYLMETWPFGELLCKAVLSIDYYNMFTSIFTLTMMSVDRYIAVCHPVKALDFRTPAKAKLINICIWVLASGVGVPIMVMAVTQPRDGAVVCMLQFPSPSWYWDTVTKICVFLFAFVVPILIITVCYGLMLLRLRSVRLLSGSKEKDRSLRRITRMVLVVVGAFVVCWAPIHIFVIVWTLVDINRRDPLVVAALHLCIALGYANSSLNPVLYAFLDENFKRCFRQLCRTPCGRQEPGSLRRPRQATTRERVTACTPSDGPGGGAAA
# [14] = target: Mu-type opioid receptor (Mus musculus) (UniProt P42866); assay: Partial agonist activity at mouse MOR expressed in CHO cell membranes assessed as stimulation of [35S]-GTPgammaS binding by measuring maximal efficacy incubated for 60 mins by scintillation spectroscopy analysis relative DAMGO; settings: Membrane, filed as partial agonist
# In short: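 Membranes from CHO cells stably expressing mouse MOR were used in an agonist-stimulated [35S]GTPγS binding assay. […] Data are from three independent experiments, each run in triplicate.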
# [15] = target: Kappa-type opioid receptor (Mus musculus) (UniProt P33534); assay: Agonist activity at mouse KOR expressed in CHO cell membranes assessed as stimulation of [35S]-GTPgammaS binding by measuring maximal efficacy incubated for 60 mins by scintillation spectroscopy analysis relative to U50,488H; settings: Membrane, filed as agonist
# Chain of Kappa-type opioid receptor (Mus musculus) (P33534 whole entry): as the sequence (P33534 whole entry) above
# In short: (§2)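 CHO cell membranes stably expressing cloned mouse opioid receptors; agonist-stimulated [35S]GTPγS binding. […] Three independent experiments, each in triplicate.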
# [16] = target: T2, Kappa-type opioid receptor; assay: (§3) Agonist activity at mouse KOR expressed in CHO cell membranes assessed as stimulation of [35S]-GTPgammaS binding incubated for 60 mins by scintillation spectroscopy analysis; set-up: species or system Membrane
# In short: (§4)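 CHO cell membranes stably expressing cloned mouse opioid receptors; agonist-stimulated [35S]GTPγS binding. Three independent experiments, each in triplicate.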
# [17] = target: T3, Delta-type opioid receptor; assay: (§5) Antagonist activity at mouse DOR expressed in CHO cell membranes assessed as inhibition of DPDPE induced [35S]-GTPgammaS binding incubated for 60 mins by scintillation spectroscopy analysis; set-up: species or system Membrane
# [18] = target: Mu-type opioid receptor (Mus musculus) (UniProt P42866); assay: Agonist activity at mouse MOR expressed in CHO cell membranes assessed as stimulation of [35S]-GTPgammaS binding by measuring maximal efficacy incubated for 60 mins by scintillation spectroscopy analysis relative DAMGO; settings: Membrane, filed as agonist; in short: as §2
# Mu-type opioid receptor [19] = target: T1, Mu-type opioid receptor; assay: Agonist activity at mouse MOR expressed in CHO cell membranes assessed as stimulation of [35S]-GTPgammaS binding incubated for 60 mins by scintillation spectroscopy analysis; set-up: species or system Membrane; in short: as §4
# [20] = target: Delta-type opioid receptor (Mus musculus) (UniProt P32300); assay: as §5; settings: Membrane
# Chain of Delta-type opioid receptor (Mus musculus) (P32300 whole entry): as the sequence (P32300 whole entry) above
# [21] = target: Kappa-type opioid receptor (Mus musculus) (UniProt P33534); assay: as §3; settings: Membrane; in short: as §4
# Mus musculus [22] = species on record: Mus musculus; assay: Antinociceptive activity in mouse; assay type: functional, organism-based
# [23] = Toxicity in C57BL/6J mouse at 50 mg/kg, sc in presence of norbinaltorphimine; assay type: organism-based; settings: in vivo
# [24] = Toxicity in C57BL/6J mouse at 50 mg/kg, sc in presence of naltrindole; assay type: organism-based; settings: in vivo
# [25] = Toxicity in CD1 mouse assessed as fatality at 10 ug, IT; settings: in vivo, other, dose 10 µg
# [26] = Drug concentration in C57BL/6J mouse plasma at 30 mg/kg, po measured after 24 hrs by LC-MS/MS analysis; assay type: ADME, organism-based; settings: in vivo, BLD = below limit of detection
# [27] = Toxicity in sc dosed 129Sv6 mouse assessed as lethality; assay type: organism-based; settings: in vivo
# In short: (§6)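 Groups of mice (n = 6 per dose) received graded subcutaneous doses in DMSO/solutol/saline (1:1:8) and were scored for lethality. […] Strains were 129Sv6 for line 3 and CD1 for […], both purchased from Jackson Laboratories.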
# [28] = Toxicity in sc dosed C57BL/6J mouse assessed as lethality at 50 mg/kg, sc; assay type: organism-based; settings: in vivo, read-out: Activity
# In short: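 Opioid-naïve C57BL/6J mice (n = 4) were given a single 50 mg/kg subcutaneous dose in DMSO/solutol/saline (1:1:8) and observed for lethality, reported as percent of animals dying.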
# [29] = Toxicity in 129Sv6 mouse assessed as fatality at 10 ug, IT; settings: in vivo, other, dose 10 µg
# [30] = Toxicity in sc dosed CD1 mouse assessed as lethality; assay type: organism-based; settings: in vivo; in short: as §6
# [31] = Drug concentration in C57BL/6J mouse brain at 30 mg/kg, po measured after 24 hrs by LC-MS/MS analysis; assay type: ADME, organism-based; settings: in vivo, BLD = below limit of detection
# [32] = Toxicity in MOR knock out C57BL/6J mouse at 50 mg/kg, sc in presence of naltrindole; assay type: organism-based; settings: in vivo
# [33] = Toxicity in MOR knock out C57BL/6J mouse at 50 mg/kg, sc in presence of norbinaltorphimine; assay type: organism-based; settings: in vivo
# Mus musculus [34] = species on record: Mus musculus; assay: animal or person; settings: 129Sv6, po, 1 h
# Mus musculus [35] = species on record: Mus musculus; assay: animal or person; settings: C57BL/6J, po, 0.5 h
# Mus musculus [36] = species on record: Mus musculus; assay: animal or person; settings: 129Sv6, 0.5 h
SMILES,ED50 (Mus musculus [7]) [mg/kg],Ki (Mu-type opioid receptor [11]) [µM],Ki [12] [µM],Ki [13] [µM],Emax [15] [%],EC50 [16] [µM],Emax [18] [%],EC50 (Mu-type opioid receptor [19]) [µM],other results
CC[C@@H]1CN2CC[C@@]3(O)C(=Nc4cccc(OC)c43)[C@@H]2C[C@@H]1/C(=C\OC)C(=O)OC,0.2,–,–,–,–,–,–,–,Ratio ED50 (Mus musculus [1]): 3; Activity [2]: Toxic; Activity [3]: Non-Toxic; ED50 (Mus musculus [4]): 0.3 mg/kg; Ratio ED50 (Mus musculus [5]): 3; Ratio EC50 [6]: 4; Ratio Ki [8]: 6; concentration at 20 min [9]: 450 nM; concentration at 20 min [10]: 270 nM
CO/C=C(/C(=O)OC)[C@@H]1CCN2CC[C@]3(Nc4cccc(OC)c4C3=O)[C@@H]2C1,0.3,–,–,–,–,–,–,–,Ratio ED50 (Mus musculus [1]): 2; Activity [3]: Non-Toxic; ED50 (Mus musculus [4]): 0.26 mg/kg; Ratio ED50 (Mus musculus [5]): 2; concentration at 20 min [9]: 70 nM; concentration at 20 min [10]: 410 nM
CC[C@@H]1C[N+]2([O-])CCc3c([nH]c4cccc(OC)c34)[C@@H]2C[C@@H]1/C(=C\OC)C(=O)OC (stereo not given in full),–,6.9,7.18,4.14,–,–,–,–,–
CC[C@@H]1CN2CCc3c([nH]c4cccc(OC)c34)[C@H]2C[C@@H]1/C(=C\OC)C(=O)OC,> 100,–,–,–,58,–,–,–,Emax [14]: 45%
C=C[C@H]1CN2CCc3c([nH]c4cccc(OC)c34)[C@@H]2C[C@@H]1/C(=C\OC)C(=O)OC,> 100,0.666,0.883,3.39,57,3.59,54,9.38,IC50 [17]: > 10 µM
CC[C@@H]1CN2CCc3c([nH]c4cccc(O)c34)[C@@H]2C[C@@H]1/C(=C\OC)C(=O)OC,> 100,0.216,1.18,1.88,87,0.858,62,–,inhibition [20]: inactive
CC[C@@H]1CN2CCc3c([nH]c4cccc(O[C@@H]5O[C@H](C(=O)O)[C@@H](O)[C@H](O)[C@H]5O)c34)[C@@H]2C[C@@H]1/C(=C\OC)C(=O)OC,> 30,1.67,1.27,3.24,98,1.14,102,5.78,inhibition [20]: inactive
CC[C@H]1CN2CCc3c([nH]c4cccc(OC)c34)[C@@H]2C[C@@H]1/C(=C\OC)C(=O)OC,–,–,–,–,–,–,43,–,Activity [21]: inactive
CC[C@@H]1C[N+]2=C(C[C@@H]1/C(=C\OC)C(=O)OC)c1[nH]c3cccc(OC)c3c1CC2,> 100,0.0341,0.125,0.0491,64,0.166,–,0.0675,Activity (Mus musculus [22]): inactive; Activity [23]: Toxic; IC50 [17]: 1.1 µM; Activity [24]: Toxic; Activity [25]: Toxic; Cp [26]: Bld; LD50 [27]: 48.4 mg/kg; mortality [28]: 100%; Activity [29]: Toxic; LD50 [30]: 74 mg/kg; Ct [31]: Bld; Activity [32]: Toxic; Activity [33]: Toxic
CN1CC[C@]23c4c5ccc(O)c4O[C@H]2[C@@H](O)C=C[C@H]3[C@H]1C5 [MORPHINE],0.68,–,–,–,–,–,–,–,ED50 (Mus musculus [34]): 3.3 mg/kg; ED50 (Mus musculus [35]): 4.73 mg/kg; ED50 (Mus musculus [36]): 0.7 mg/kg
